ChEMBL document CHEMBL3774374, “The Effect of Small Molecules on Sterol Homeostasis: Measuring 7-Dehydrocholesterol in Dhcr7-Deficient Neuro2a Cells and Human Fibroblasts” (J Med Chem, 2016)
Calls of active or inactive are those of the source. No cut-off for these calls is given here.

Key:
Fibroblast [1] = test: Increase in lanosterol levels in human SLOS fibroblasts at 1 uM by LC-MS/GC-MS analysis; assay type: functional, cell-based
In short: (§1)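 SLOS patient skin fibroblasts (passage 8–20) grown in 96-well plates in delipidated serum with compound for 5 days; three different SLOS lines. Sterols quantified by PTAD-derivatized UPLC-MS plus GC-MS; 7-DHC expressed as percentage of untreated cells.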

N2a [2] = test: Increase in lanosterol levels in Dhcr7-deficient mouse Neuro2a cells at 1 uM by LC-MS analysis; assay type: functional, cell-based
In short: (§2)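 Dhcr7-deficient Neuro2a cells (13000/well, 0.5% FBS medium) on predeposited compound, 24 h at 37 °C. Hoechst-stained and imaged to count cells. Lysed in methanol containing isotope-labelled sterol standards, derivatized with PTAD 20 min at RT, then isocratic C18 UPLC-MS/SRM. Remaining extract silylated with BSTFA for GC-MS, quantified against d7-cholesterol. Follow-up runs in triplicate.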

[3] = target: T1, Delta(24)-sterol reductase (Mus musculus) (UniProt Q8VCH6); test: Inhibition of DR24 in Dhcr7-deficient mouse Neuro2a cells assessed as decrease in 7-DHC levels at 1 uM by LC-MS/GC-MS analysis; assay type: cell-based; in short: as §2
T1 sequence (whole entry): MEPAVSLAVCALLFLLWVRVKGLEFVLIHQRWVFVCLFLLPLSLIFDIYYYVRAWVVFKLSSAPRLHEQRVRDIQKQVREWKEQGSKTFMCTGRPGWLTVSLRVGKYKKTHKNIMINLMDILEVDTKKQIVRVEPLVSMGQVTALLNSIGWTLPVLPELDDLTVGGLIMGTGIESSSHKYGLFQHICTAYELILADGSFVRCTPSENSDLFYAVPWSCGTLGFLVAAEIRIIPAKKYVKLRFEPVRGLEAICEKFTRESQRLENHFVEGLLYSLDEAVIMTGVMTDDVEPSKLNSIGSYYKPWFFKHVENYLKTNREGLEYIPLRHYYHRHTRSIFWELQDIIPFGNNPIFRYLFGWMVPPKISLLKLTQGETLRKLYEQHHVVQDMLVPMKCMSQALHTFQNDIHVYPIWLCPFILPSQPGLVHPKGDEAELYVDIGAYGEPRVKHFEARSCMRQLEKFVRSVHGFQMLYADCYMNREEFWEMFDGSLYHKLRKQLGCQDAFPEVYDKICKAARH

[4] = target: T1, Delta(24)-sterol reductase (Mus musculus); test: Inhibition of DR24 in Dhcr7-deficient mouse Neuro2a cells assessed as increase in desmosterol levels at 100 nM by LC-MS/GC-MS analysis; assay type: cell-based
In short: (§3)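 Follow-up (verification) assay in 96-well plates, run as the 384-well screen, in triplicate, at varying compound concentrations. Cells counted by Hoechst imaging, washed with PBS, then lysed in MeOH with BHT/TPP and isotope standards (d7-Chol, d7-7-DHC, 13C3-Des, 13C3-Lan). Sterols derivatised with PTAD for 20 min at RT and quantified by C18 UPLC-MS (SRM). Remaining sample silylated with BSTFA and run on GC-MS, quantified against d7-Chol.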

[5] = target: T1, Delta(24)-sterol reductase (Mus musculus); test: Inhibition of DR24 in Dhcr7-deficient mouse Neuro2a cells assessed as increase in lanosterol levels at 100 nM by LC-MS/GC-MS analysis; assay type: cell-based; in short: as §3
N2a [6] = test: Change in cholesterol level in Dhcr7-deficient mouse Neuro2a cells at 100 nM by LC-MS/GC-MS analysis; assay type: functional, cell-based; in short: as §3
N2a [7] = test: Increase in 7-DHC levels in mouse Neuro2a cells at 100 nM by LC-MS analysis; assay type: functional
In short: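 Control Neuro2a cells in 96-well plates, treated at 1, 10 and 100 nM. 7-DHC measured by PTAD derivatization and UPLC-MS against deuterated 7-DHC standard; n > 3.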

N2a [8] = test: Decrease in lanosterol levels in mouse Neuro2a cells by LC-MS analysis; assay type: functional, cell-based
In short: (§4)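 Control Neuro2a cells (10000/well, 0.5% FBS) on compound, 24 h. Hoechst cell count, then methanol lysis with labelled standards (d7-7-DHC, 13C3-desmosterol, 13C3-lanosterol), PTAD derivatization 20 min at RT, UPLC-MS SRM. GC-MS of silylated extract for further sterols.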

N2a [9] = test: Increase in 7-DHC levels in Dhcr7-deficient mouse Neuro2a cells at 200 nM after 24 hrs by LC-MS analysis; assay type: functional, cell-based
In short: (§5)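 384-well screen: Dhcr7-deficient Neuro2a cells (13000/well, 0.5% FBS) with compound at 20 or 200 nM (five wells each), 24 h at 37 °C. Cells counted after Hoechst imaging, then methanol lysis with d7-7-DHC standard, PTAD derivatization 20 min at RT, UPLC-MS SRM (7-DHC 560→365). Read-out is pg 7-DHC per cell.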

N2a [10] = test: Decrease in desmosterol levels in mouse Neuro2a cells by LC-MS analysis; assay type: functional, cell-based; in short: as §4
[11] = target: T1, Delta(24)-sterol reductase (Mus musculus); test: Inhibition of DR24 in mouse Neuro2a cells assessed as decrease in 7-DHC levels at 1 uM by LC-MS/GC-MS analysis; assay type: cell-based; in short: as §4
[12] = target: T2, 3-beta-hydroxysteroid-Delta(8),Delta(7)-isomerase (Mus musculus) (UniProt P70245); test: Inhibition of delta 8-7 isomerase in Dhcr7-deficient mouse Neuro2a cells assessed as decrease in 7-DHC levels at 200 nM after 24 hrs by LC-MS analysis; assay type: cell-based
T2 sequence (whole entry): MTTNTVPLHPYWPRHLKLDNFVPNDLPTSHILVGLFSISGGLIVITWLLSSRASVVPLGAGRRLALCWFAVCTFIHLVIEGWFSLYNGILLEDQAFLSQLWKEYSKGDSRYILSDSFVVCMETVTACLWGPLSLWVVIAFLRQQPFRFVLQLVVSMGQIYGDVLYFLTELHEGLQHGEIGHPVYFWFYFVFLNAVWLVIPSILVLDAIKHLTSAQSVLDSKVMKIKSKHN
In short: (§6)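 384-well screen: Dhcr7-deficient Neuro2a cells (13000/well) dispensed in 0.5% FBS medium onto predeposited compound (five wells each at 20 and 200 nM) and incubated 24 h at 37 °C. Nuclei Hoechst-stained and counted by automated imaging. Cells lysed in MeOH with deuterated and 13C standards, then derivatised with PTAD for 20 min at RT. 7-DHC measured by isocratic UPLC-MS (SRM) and expressed as pg per cell; DMSO wells served as controls.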

[13] = target: T2, 3-beta-hydroxysteroid-Delta(8),Delta(7)-isomerase (Mus musculus); test: Inhibition of delta 8-7 isomerase in Dhcr7-deficient mouse Neuro2a cells assessed as increase in zymostenol levels at 1 uM by LC-MS/GC-MS analysis; assay type: cell-based; in short: as §3
[14] = target: T2, 3-beta-hydroxysteroid-Delta(8),Delta(7)-isomerase (Mus musculus); test: Inhibition of delta 8-7 isomerase in Dhcr7-deficient mouse Neuro2a cells assessed as decrease in 7-DHC levels at 20 nM after 24 hrs by LC-MS analysis; assay type: cell-based; in short: as §6
[15] = target: T2, 3-beta-hydroxysteroid-Delta(8),Delta(7)-isomerase (Mus musculus); test: Inhibition of delta 8-7 isomerase in mouse Neuro2a cells assessed as decrease in 7-DHC levels at 1 uM by LC-MS/GC-MS analysis; assay type: cell-based; in short: as §4
[16] = target: T3, Delta(24)-sterol reductase (Homo sapiens) (UniProt Q15392); test: Inhibition of DR24 in human SLOS fibroblasts assessed as decrease in 7-DHC levels at 10 nM after 5 days by LC-MS/GC-MS analysis; in short: as §1
T3 sequence (whole entry): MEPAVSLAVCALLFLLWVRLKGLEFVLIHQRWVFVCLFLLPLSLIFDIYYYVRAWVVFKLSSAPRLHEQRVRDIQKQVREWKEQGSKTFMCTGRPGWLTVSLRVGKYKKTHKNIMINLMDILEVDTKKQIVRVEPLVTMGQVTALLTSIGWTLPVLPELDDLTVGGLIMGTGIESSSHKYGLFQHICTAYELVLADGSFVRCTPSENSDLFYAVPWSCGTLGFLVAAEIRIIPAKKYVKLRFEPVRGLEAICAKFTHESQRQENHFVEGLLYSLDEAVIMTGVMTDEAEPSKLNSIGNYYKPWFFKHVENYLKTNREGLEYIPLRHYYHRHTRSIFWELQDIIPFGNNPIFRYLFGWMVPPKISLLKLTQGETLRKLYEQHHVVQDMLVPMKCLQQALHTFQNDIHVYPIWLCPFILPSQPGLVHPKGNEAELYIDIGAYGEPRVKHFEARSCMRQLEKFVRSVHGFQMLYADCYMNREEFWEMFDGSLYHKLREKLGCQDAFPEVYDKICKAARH

Fibroblast [17] = test: Decrease in cholesterol levels in human SLOS fibroblasts at 10 nM after 5 days by LC-MS/GC-MS analysis; assay type: functional, cell-based; in short: as §1
[18] = target: 3-beta-hydroxysteroid-Delta(8),Delta(7)-isomerase (Homo sapiens) (UniProt Q15125); test: Inhibition of delta 8-7 isomerase in human SLOS fibroblasts assessed as decrease in 7-DHC levels at 10 nM after 5 days by LC-MS/GC-MS analysis; in short: as §1
[19] = target: T1, Delta(24)-sterol reductase (Mus musculus); test: Inhibition of DR24 in Dhcr7-deficient mouse Neuro2a cells assessed as decrease in 7-DHC levels at 20 nM after 24 hrs by LC-MS analysis; assay type: cell-based; in short: as §5
[20] = target: T1, Delta(24)-sterol reductase (Mus musculus); test: Inhibition of DR24 in Dhcr7-deficient mouse Neuro2a cells assessed as decrease in 7-DHC levels at 200 nM after 24 hrs by LC-MS analysis; assay type: cell-based; in short: as §5
[21] = target: T2, 3-beta-hydroxysteroid-Delta(8),Delta(7)-isomerase (Mus musculus); test: Inhibition of delta 8-7 isomerase in Dhcr7-deficient mouse Neuro2a cells assessed as decrease in cholesterol levels at 1 uM by LC-MS/GC-MS analysis; assay type: cell-based; in short: as §3
[22] = target: T2, 3-beta-hydroxysteroid-Delta(8),Delta(7)-isomerase (Mus musculus); test: Inhibition of delta 8-7 isomerase in Dhcr7-deficient mouse Neuro2a cells assessed as decrease in 7-DHC levels at 1 uM by LC-MS/GC-MS analysis; assay type: cell-based; in short: as §2
[23] = Cytotoxicity against human SLOS fibroblasts at 5 uM after 5 days by Cell Titer assay; assay type: cell-based; settings: fibroblast, 120 h
[24] = target: T2, 3-beta-hydroxysteroid-Delta(8),Delta(7)-isomerase (Mus musculus); test: Inhibition of delta 8-7 isomerase in Dhcr7-deficient mouse Neuro2a cells assessed as increase in zymosterol levels at 1 uM by LC-MS/GC-MS analysis; assay type: cell-based; in short: as §3
[25] = target: T1, Delta(24)-sterol reductase (Mus musculus); test: Inhibition of Dhcr24 in Dhcr7-deficient mouse Neuro2a cells assessed as increase in 7-dehydrodesmosterol levels at 1 uM by LC-MS/GC-MS analysis; assay type: cell-based; in short: as §2
[26] = target: T1, Delta(24)-sterol reductase (Mus musculus); test: Inhibition of C-24 reductase in Dhcr7-deficient mouse Neuro2a cells assessed as increase in desmosterol levels at 1 uM by LC-MS/GC-MS analysis; assay type: cell-based; in short: as §2
[27] = target: 3-beta-hydroxysteroid-Delta(8),Delta(7)-isomerase (Homo sapiens) (UniProt Q15125); test: Inhibition of delta 8-7 isomerase in human SLOS fibroblasts assessed as decrease in 7-DHC levels at 100 nM after 5 days by LC-MS/GC-MS analysis
In short: (§7)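 SLOS patient skin fibroblasts (passage 8–20; three different lines) grown in 96-well plates in delipidated serum with compound for 5 days. 7-DHC and cholesterol quantified by PTAD-derivatisation UPLC-MS with isotopic standards. Values expressed as percentage of 7-DHC in the same cells grown without compound.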

[28] = target: T3, Delta(24)-sterol reductase (Homo sapiens); test: Inhibition of DR24 in human SLOS fibroblasts assessed as decrease in 7-DHC levels at 100 nM after 5 days by LC-MS/GC-MS analysis; in short: as §7

3-beta-hydroxysteroid-Delta(8),Delta(7)-isomerase (Homo sapiens), sequence (Q15125 whole entry): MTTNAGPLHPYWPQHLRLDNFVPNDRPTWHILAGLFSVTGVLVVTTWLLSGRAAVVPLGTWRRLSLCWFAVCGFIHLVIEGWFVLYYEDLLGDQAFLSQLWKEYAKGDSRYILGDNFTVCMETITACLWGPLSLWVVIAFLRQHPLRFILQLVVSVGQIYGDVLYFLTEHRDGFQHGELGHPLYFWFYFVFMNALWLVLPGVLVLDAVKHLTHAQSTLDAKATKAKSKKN

Structure (SMILES)	inhibition [3]	inhibition [13]	Activity (decrease in 7-DHC levels) [15]	inhibition [16]	Activity (Fibroblast [17])	inhibition [18]	inhibition [21]	inhibition [22]	Activity [23]	inhibition [24]	also measured
CC(=O)O[C@@]1(C(C)=O)CC[C@H]2[C@H]3C=C(C)C4=CC(=O)CC[C@]4(C)[C@H]3CC[C@@]21C	–	–	–	–	–	–	–	–	–	–	Activity (Fibroblast [1]): Active; Activity (N2a [2]): Active
CCC(COC(=O)c1cc(OC)c(OC)c(OC)c1)(c1ccccc1)N(C)C (stereo not drawn)	Active	–	–	–	–	–	–	–	–	–	inhibition [4]: Active; inhibition [5]: Active; Activity (N2a [6]): inactive
O=C1CCc2ccc(OCCCCN3CCN(c4cccc(Cl)c4Cl)CC3)cc2N1 [ARIPIPRAZOLE]	–	–	–	–	–	–	–	–	–	–	fold change (FC) (N2a [7]): 40; Activity (N2a [8]): Active; Activity (N2a [9]): Active; Activity (N2a [10]): Active
CCN(CC)CCOc1ccc(C(=C(Cl)c2ccccc2)c2ccccc2)cc1 [CLOMIPHENE]	Active	Active	Active	Active	inactive	Active	Active	Active	Non-toxic	Active	Decrease in 7-DHC levels (active/inactive call) [11]: Active; inhibition [12]: Active; inhibition [14]: Active; inhibition [19]: Active; inhibition [20]: Active
COc1ccc2c(c1)OC(C)(C)[C@@H](c1ccccc1)[C@@H]2c1ccc(OCCN2CCCC2)cc1 [LEVORMELOXIFENE]	Active	–	–	Active	inactive	Active	–	Active	Toxic	–	inhibition [25]: Active; inhibition [26]: Active
CN(C)CCOc1ccc(/C(=C(/CCCl)c2ccccc2)c2ccccc2)cc1 [TOREMIFENE]	Active	Active	Active	–	–	–	Active	Active	Toxic	Active	inhibition [11]: Active; inhibition [27]: Active; inhibition [28]: Active
